Measurements published in ChEMBL document CHEMBL1122141, “Potential radiosensitizing agents. 4. 2-Nitroimidazole nucleosides” (J Med Chem, 1982).

Experiments:
[1] = system: V79; assay: In vitro radiosensitizing activity against V-79 hypoxic cells was determined in the presence of the sensitizer under nitrogen at a concentration of 1.0 mM; format: functional, Cricetulus griseus
Method in brief: (§1)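 Asynchronous monolayer V-79 Chinese hamster cells from exponential cultures, plated in dishes and made hypoxic by purging sealed containers with 95% nitrogen/5% CO2. Drug exposure was 1 h at 37 °C under hypoxia, followed by cobalt-60 irradiation (~240 rad/min, 400–2700 rad). Colonies were grown 6 days at 37 °C, then fixed in ethanol, stained with methylene blue and counted. SER = D0 of hypoxic controls / D0 of drug-treated hypoxic cells.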

[2] = Partition coefficient of the compound; format: ADME; settings: octanol/water
[3] = system: V79; assay: In vitro radiosensitizing activity against V-79 hypoxic cells was determined in the presence of the sensitizer under nitrogen at a concentration of 0.5 mM; format: functional, Cricetulus griseus; method in brief: as §1
[4] = system: V79; assay: In vitro radiosensitizing activity against V-79 hypoxic cells was determined in the presence of the sensitizer under nitrogen at a concentration of 0.25 mM; format: functional, Cricetulus griseus; method in brief: as §1
[5] = system: V79; assay: In vitro radiosensitizing activity against V-79 Hypoxic cells was determined in the presence of the sensitizer under nitrogen at a concentration of 0.1 mM; format: functional, Cricetulus griseus; method in brief: as §1
[6] = system: V79; assay: In vitro radiosensitizing activity against V-79 hypoxic cells was determined in the presence of the sensitizer under nitrogen at a concentration of 0.05 mM; format: functional, Cricetulus griseus; method in brief: as §1

Partition coefficient [2] | SMILES | SER ([1]; in the assay text read “0.01 mM” for “1.0 mM”) | SER [1] | SER [3] | SER [4] | SER [5] | SER [6]
15.66 | O=C(OC[C@H]1O[C@@H](n2ccnc2[N+](=O)[O-])[C@H](OC(=O)c2ccccc2)[C@@H]1OC(=O)c1ccccc1)c1ccccc1 | 1 | – | – | – | – | –
0.22 | O=[N+]([O-])c1nccn1C1SC(CO)C(O)C(O)C1O (stereo not drawn) | – | 1.7 | 1.4 | 1.2 | – | –
0.04 | O=[N+]([O-])c1nccn1C1OC(CO)C(O)C(O)C1O (stereo not drawn) | – | 1 | – | – | – | –
3.31 | CC(=O)OCC1OC(n2ccnc2[N+](=O)[O-])C(OC(C)=O)C(OC(C)=O)C1OC(C)=O (stereo not drawn) | – | – | – | – | 1.2 | –
2.56 | COC(=O)C1(n2ccnc2[N+](=O)[O-])CC(OC(C)=O)C(NC(C)=O)C(C(OC(C)=O)C(COC(C)=O)OC(C)=O)O1 (stereo not drawn) | – | 1.6 | 1.4 | 1.2 | – | –
4.22 | CC(=O)OCC1SC(n2ccnc2[N+](=O)[O-])C(OC(C)=O)C(OC(C)=O)C1OC(C)=O (stereo not drawn) | – | – | – | – | – | 1.1
0.07 | O=[N+]([O-])c1nccn1C1O[C@H](CO)[C@@H](O)[C@H]1O (stereo partly drawn) | – | – | 1.4 | – | – | –
